Test results as given in ChEMBL document CHEMBL2311419, “Discovery of coumarin-dihydropyridine hybrids as bone anabolic agents” (J Med Chem, 2013).
Active and inactive are the calls of the source. The rule behind the calls is not given here.

Legend:
Mus musculus [1] = test: Inhibition of osteoclastogenesis in ovariectomized BALB/c mouse model assessed as suppression of TRAP gene expression at 5 to 10 mg/kg/day, po qd for 8 weeks by qPCR analysis; assay type: functional, organism-based
Mus musculus [2] = test: Induction of osteoblast differentiation in ovariectomized BALB/c mouse model assessed as upregulation of COL1 mRNA expression po administered qd for 8 weeks by qPCR analysis; assay type: functional, organism-based
Mus musculus [3] = test: Antiosteoporotic activity in ovariectomized BALB/c mouse model assessed as restoration of ovariectomy-induced increase in structural model index at 1 mg/kg/day, po qd for 8 weeks; assay type: functional, organism-based
Calvarial osteoblast [4] = test: Induction of osteoblastogenesis in mouse calvarial osteoblasts assessed as increase in expression of COL1 gene at 100 pM to 10 nM by qPCR analysis relative to control; assay type: functional
Calvarial osteoblast [5] = test: Induction of osteoblastogenesis in mouse calvarial osteoblasts assessed as increase in expression of osteocalcin gene at 100 pM by qPCR analysis relative to control; assay type: functional, cell-based
Mus musculus [6] = test: Induction of osteoblast differentiation in ovariectomized BALB/c mouse model assessed as upregulation of RUNX2 mRNA expression po administered qd for 8 weeks by qPCR analysis; assay type: functional, organism-based
Mus musculus [7] = test: Induction of new bone formation in ovariectomized BALB/c mouse model assessed as increase in bone formation rate at 5 mg/kg/day, po qd for 8 weeks by bone histomorphometry analysis (Rvb =0.10 um'3/um'2/day); assay type: functional
Calvarial osteoblast [8] = test: Induction of osteoblastogenesis in mouse calvarial osteoblasts assessed as increase in expression of RUNX2 gene at 100 pM to 10 nM by qPCR analysis relative to control; assay type: functional
Mus musculus [9] = test: Inhibition of osteoclastogenesis in ovariectomized BALB/c mouse model assessed as suppression of RANK gene expression at 5 to 10 mg/kg/day, po qd for 8 weeks by qPCR analysis; assay type: functional, organism-based
Mus musculus [10] = organism: Mus musculus; test: Stimulation of alkaline phosphatase activity in mouse calvarial osteoblasts at 1 pM to 1 uM after 48 hrs by spectrophotometric analysis
How it was run: (§1)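 Calvarial osteoblasts were exposed to compounds over 1 pM to 1 µM. ALP activity was read spectrophotometrically as optical density at 405 nm. Results were expressed as % ALP activity, with EC50 and Emax derived from the concentration series.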

Calvarial osteoblast [11] = test: Induction of osteoblastogenesis in mouse calvarial osteoblasts assessed as increase in COL1 expression at 100 pM to 10 nM by Western blotting analysis; assay type: functional, cell-based
Mus musculus [12] = test: Induction of osteoblast differentiation in ovariectomized BALB/c mouse model assessed as upregulation of RUNX2 mRNA expression at 1 mg/kg/day, po qd for 8 weeks by qPCR analysis; assay type: functional, organism-based
Calvarial osteoblast [13] = test: Induction of proliferation of mouse calvarial osteoblasts at 1 pM to 1 uM after 48 hrs; assay type: functional, cell-based
Mus musculus [14] = test: Induction of new bone formation in ovariectomized BALB/c mouse model assessed as increase in mineral apposition rate at 5 mg/kg/day, po qd for 8 weeks by bone histomorphometry analysis (Rvb =0.11 um/day); assay type: functional
Mus musculus [15] = test: Inhibition of osteoclastogenesis in ovariectomized BALB/c mouse model assessed as suppression of TRAP gene expression at 1 mg/kg/day, po qd for 8 weeks by qPCR analysis; assay type: functional, organism-based
Calvarial osteoblast [16] = test: Induction of osteoblastogenesis in mouse calvarial osteoblasts assessed as increase in expression of BMP2 gene at 100 pM by qPCR analysis relative to control; assay type: functional, cell-based
Mus musculus [17] = test: Antiosteoporotic activity in ovariectomized BALB/c mouse model assessed as restoration of ovariectomy-induced reduction in bone volume/trabecular volume at 10 mg/kg/day, po qd for 8 weeks (reference value: 0.45+/-0.07%); assay type: functional, Trabecula; set-up: scale not given: the % may be the effect or the level left
Mus musculus [18] = test: Antiosteoporotic activity in ovariectomized BALB/c mouse model assessed as restoration of ovariectomy-induced increase in trabecular separation at 1 mg/kg/day, po qd for 8 weeks (reference value: 0.99+/-0.08mm); assay type: functional, Trabecula
Mus musculus [19] = test: Antiosteoporotic activity in ovariectomized BALB/c mouse model assessed as restoration of ovariectomy-induced deterioration of trabecular microarchitecture at 1 to 10 mg/kg/day, po qd for 8 weeks; assay type: functional, organism-based; settings: Trabecula
Mus musculus [20] = test: Antiosteoporotic activity in ovariectomized BALB/c mouse model assessed as restoration of ovariectomy-induced reduction in trabecular number at 10 mg/kg/day, po qd for 8 weeks (reference value: 0.12+/-0.02 /mm); assay type: functional, Trabecula
[21] = Stimulation of alkaline phosphatase activity in mouse calvarial osteoblasts after 48 hrs by spectrophotometric analysis; how it was run: as §1
Mus musculus [22] = test: Antiosteoporotic activity in ovariectomized BALB/c mouse model assessed as restoration of ovariectomy-induced increase in trabecular separation at 5 mg/kg/day, po qd for 8 weeks (reference value: 0.99+/-0.08mm); assay type: functional, Trabecula
Calvarial osteoblast [23] = test: Induction of osteoblastogenesis in mouse calvarial osteoblasts assessed as increase in expression of ALP gene at 100 pM to 10 nM by qPCR analysis relative to control; assay type: functional
Mus musculus [24] = test: Antiosteoporotic activity in ovariectomized BALB/c mouse model assessed as restoration of ovariectomy-induced reduction in bone volume/trabecular volume at 1 mg/kg/day, po qd for 8 weeks (reference value: 0.45+/-0.07%); assay type: functional, Trabecula; set-up: scale not given: the % may be the effect or the level left
Mus musculus [25] = test: Antiosteoporotic activity in ovariectomized BALB/c mouse model assessed as restoration of ovariectomy-induced increase in structural model index at 10 mg/kg/day, po qd for 8 weeks; assay type: functional, organism-based
Calvarial osteoblast [26] = test: Induction of mineralization in mouse calvarial osteoblasts assessed as increase of mineralized nodules formation at 100 pM after 21 days by alizarin red-S staining based spectrophotometric analysis; assay type: functional
Calvarial osteoblast [27] = test: Induction of osteoblastogenesis in mouse calvarial osteoblasts assessed as increase in expression of COL1 gene at 100 pM by qPCR analysis relative to control; assay type: functional, cell-based
Mus musculus [28] = test: Hepatotoxicity against BALB/c mouse assessed as morphological changes at 1 to 10 mg/kg/day, po after 2 months; assay type: toxicity, organism-based; set-up: route oral; settings: in vivo
Calvarial osteoblast [29] = test: Induction of osteoblastogenesis in mouse calvarial osteoblasts assessed as increase in expression of RUNX2 gene at 100 pM by qPCR analysis relative to control; assay type: functional, cell-based
Mus musculus [30] = test: Induction of osteoblast differentiation in ovariectomized BALB/c mouse model assessed as upregulation of BMP2 mRNA expression po administered qd for 8 weeks by qPCR analysis; assay type: functional, organism-based
Calvarial osteoblast [31] = test: Induction of osteoblastogenesis in mouse calvarial osteoblasts assessed as increase in expression of BMP2 gene at 100 pM to 10 nM by qPCR analysis relative to control; assay type: functional
Mus musculus [32] = test: Antiosteoporotic activity in ovariectomized BALB/c mouse model assessed as restoration of ovariectomy-induced reduction in trabecular number at 5 mg/kg/day, po qd for 8 weeks (reference value: 0.12+/-0.02 /mm); assay type: functional, Trabecula
Mus musculus [33] = test: Inhibition of bone turnover in ovariectomized BALB/c mouse model assessed as reduction in ovariectomy-induced serum osteocalcin levels at 1 to 5 mg/kg/day, po qd for 8 weeks by ELISA relative to control; assay type: functional, organism-based
Mus musculus [34] = test: Inhibition of osteoclastogenesis in ovariectomized BALB/c mouse model assessed as increase in OPG/RANKL ratio at 1 mg/kg/day, po qd for 8 weeks by qPCR analysis; assay type: functional, organism-based

Question: For `CCOC(=O)C1=C(C)NC2=C(C(=O)CCC2)C1c1cc(C(C)CC)c2oc(=O)c(C(=O)OC)cc2c1` (centres undefined), which inhibition (Mus musculus [1]) is on record?
Answer: Its inhibition is “Active”.

Question: What about the Activity (Mus musculus [2]) of the same compound?
Answer: Its Activity is “Dose-dependent effect”.

Question: What about the Activity (Mus musculus [3]) of the same compound?
Answer: The Activity was “Active”.

Question: And the “fold change (FC)” value (Calvarial osteoblast [4])?
Answer: The value was 1.5.

Question: And the Activity (Calvarial osteoblast [5])?
Answer: Its Activity is “Active”.

Question: What about the Activity (Mus musculus [6]) of the same compound?
Answer: Its Activity is “Dose-dependent effect”.

Question: And the Activity (Mus musculus [7])?
Answer: The Activity was 0.33 um3/um2/day.

Question: And the “fold change (FC)” value (Calvarial osteoblast [8])?
Answer: Its value is 1.5.

Question: And the inhibition (Mus musculus [9])?
Answer: Its inhibition is “Active”.

Question: And the Activity (Mus musculus [10])?
Answer: The Activity was 80%.

Question: What about the Activity (Calvarial osteoblast [11]) of the same compound?
Answer: The Activity was “Active”.

Question: What about the Activity (Mus musculus [12]) of the same compound?
Answer: Its Activity is “Active”.

Question: What about the Activity (Calvarial osteoblast [13]) of the same compound?
Answer: Its Activity is “Active”.

Question: What about the Activity (Mus musculus [14]) of the same compound?
Answer: The Activity was 0.294 micrometer/day.

Question: And the inhibition (Mus musculus [15])?
Answer: The inhibition was “Active”.

Question: What about the Activity (Calvarial osteoblast [16]) of the same compound?
Answer: Its Activity is “Active”.

Question: What about the Activity (Mus musculus [17]) of the same compound?
Answer: The Activity was 2.07%.

Question: And the Activity (Mus musculus [18])?
Answer: The Activity was 0.66 mm.

Question: What about the Activity (Mus musculus [19]) of the same compound?
Answer: The Activity was “Active”.

Question: What about the Activity (Mus musculus [20]) of the same compound?
Answer: The Activity was 0.32 /millimeter.

Question: And the EC50 [21]?
Answer: The EC50 was 1170 nM.

Question: What about the Activity (Mus musculus [22]) of the same compound?
Answer: Its Activity is 0.72 mm.

Question: And the “fold change (FC)” value (Calvarial osteoblast [23])?
Answer: Its value is 1.5.

Question: What about the Activity (Mus musculus [24]) of the same compound?
Answer: Its Activity is 2.85%.

Question: What about the Activity (Mus musculus [25]) of the same compound?
Answer: Its Activity is “Active”.

Question: And the Activity (Calvarial osteoblast [26])?
Answer: The Activity was 65%.

Question: And the Activity (Calvarial osteoblast [27])?
Answer: The Activity was “Active”.

Question: What about the Activity (Mus musculus [28]) of the same compound?
Answer: The Activity was “Non-toxic”.

Question: And the Activity (Calvarial osteoblast [29])?
Answer: Its Activity is “Active”.

Question: And the Activity (Mus musculus [30])?
Answer: The Activity was “Dose-dependent effect”.

Question: What about the “fold change (FC)” value (Calvarial osteoblast [31]) of the same compound?
Answer: The value was 1.5.

Question: And the Activity (Mus musculus [32])?
Answer: Its Activity is 0.3 /millimeter.

Question: What about the inhibition (Mus musculus [33]) of the same compound?
Answer: The inhibition was “Active”.

Question: And the inhibition (Mus musculus [34])?
Answer: Its inhibition is “Active”.
